Results: ChEMBL document CHEMBL2046301, “Synthesis and antimycobacterial activity of some phthalimide derivatives” (Bioorg Med Chem, 2012)
Values after ≈ are worked out from the molar mass of the structure shown.

How the values were obtained:
[1] = tested on: Mycobacterium tuberculosis; assay: Antimycobacterial activity against Mycobacterium tuberculosis H37Ra ATCC 25177 by microbroth dilution method; assay type: functional
In short: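 M. tuberculosis H37Ra (ATCC 25177) colonies suspended in Middlebrook 7H9 broth to 1.0 McFarland, diluted tenfold, mixed 1:1 with twofold compound dilutions (DMSO stocks; final 256 to 1 µg/mL). Growth was checked by Kinyoun acid-fast smear. MIC = lowest concentration giving complete inhibition.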

L929 = assay: Cytotoxicity against mouse L929 cells at 0.1 mM after 24 hrs by MTT assay; assay type: cell-based; details: l929, 24 h, 100 µM
In short: (§1)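 L929 mouse fibroblasts seeded at 3 × 10³ cells/well in 100 µl medium; cell-free medium wells as controls. Exposed to compounds at 10^-4 M for 24 h. Viable cells quantified by MTT with absorbance read at 570 nm. Viability given as percent of absorbance of unexposed cells. Each experiment repeated three times.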

[2] = Cytotoxicity against mouse L929 cells at 0.1 mM assessed as cell viability after 24 hrs by MTT assay; assay type: cell-based; details: read-out: Activity; in short: as §1

| SMILES | MBC [1] [µg/mL] | MIC [1] [µg/mL] | Activity (L929) | viability at 24 h, 100 µM [2] [%] |
| --- | --- | --- | --- | --- |
| CC(=O)NS(=O)(=O)c1ccc(N2C(=O)c3ccccc3C2=O)cc1 | 256 (≈ 743 µM) | 256 (≈ 743 µM) | Non-toxic | – |
| O=C(NS(=O)(=O)c1ccc(N2C(=O)c3ccccc3C2=O)cc1)c1ccccc1 | 256 (≈ 630 µM) | 128 (≈ 315 µM) | Non-toxic | – |
| O=C1c2ccccc2C(=O)N1c1ccc(S(=O)(=O)Nc2nccs2)cc1 | 256 (≈ 664 µM) | 256 (≈ 664 µM) | Non-toxic | – |
| CC(=O)NS(=O)(=O)c1ccc(N2C(=O)c3c(F)c(F)c(F)c(F)c3C2=O)cc1 | 128 (≈ 307 µM) | 64 (≈ 154 µM) | Non-toxic | – |
| O=C(NS(=O)(=O)c1ccc(N2C(=O)c3c(F)c(F)c(F)c(F)c3C2=O)cc1)c1ccccc1 | 128 (≈ 268 µM) | 64 (≈ 134 µM) | Non-toxic | – |
| O=C1c2c(F)c(F)c(F)c(F)c2C(=O)N1c1ccc(S(=O)(=O)Nc2ncccn2)cc1 | 64 (≈ 141 µM) | 32 (≈ 70.7 µM) | Non-toxic | – |
| Cc1cc(C)nc(NS(=O)(=O)c2ccc(N3C(=O)c4c(F)c(F)c(F)c(F)c4C3=O)cc2)n1 | 128 (≈ 266 µM) | 32 (≈ 66.6 µM) | Toxic | – |
| O=C1c2c(F)c(F)c(F)c(F)c2C(=O)N1c1ccc(S(=O)(=O)Nc2nccs2)cc1 | 64 (≈ 140 µM) | 64 (≈ 140 µM) | Non-toxic | – |
| Cc1cc(NS(=O)(=O)c2ccc(N3C(=O)c4c(F)c(F)c(F)c(F)c4C3=O)cc2)no1 | 128 (≈ 281 µM) | 32 (≈ 70.3 µM) | Toxic | < 50 |
| Cc1ccnc(NS(=O)(=O)c2ccc(N3C(=O)c4c(F)c(F)c(F)c(F)c4C3=O)cc2)n1 | 256 (≈ 549 µM) | 128 (≈ 274 µM) | – | – |
| COc1ncnc(NS(=O)(=O)c2ccc(N3C(=O)c4c(F)c(F)c(F)c(F)c4C3=O)cc2)c1OC | 64 (≈ 125 µM) | 32 (≈ 62.5 µM) | Toxic | < 50 |
| NNC(=O)c1ccncc1 [ISONIAZID] | – | < 0.2 | – | – |
| Nc1ccc(S(=O)(=O)NC(=O)c2ccccc2)cc1 [SULFABENZAMIDE] | 256 (≈ 926 µM) | 32 (≈ 116 µM) | – | – |
| CC(=O)NS(=O)(=O)c1ccc(N)cc1 [SULFACETAMIDE] | 256 (≈ 1190 µM) | 64 (≈ 299 µM) | – | – |
| Nc1ccc(S(=O)(=O)Nc2ncccn2)cc1 [SULFADIAZINE] | 128 (≈ 511 µM) | 8 (≈ 32 µM) | – | – |
| COc1ncnc(NS(=O)(=O)c2ccc(N)cc2)c1OC [SULFADOXINE] | 256 (≈ 825 µM) | 32 (≈ 103 µM) | – | – |
| Cc1ccnc(NS(=O)(=O)c2ccc(N)cc2)n1 [SULFAMERAZINE] | 256 (≈ 969 µM) | 32 (≈ 121 µM) | – | – |
| Cc1cc(C)nc(NS(=O)(=O)c2ccc(N)cc2)n1 [SULFAMETHAZINE] | 256 (≈ 920 µM) | 32 (≈ 115 µM) | – | – |
| Cc1cc(NS(=O)(=O)c2ccc(N)cc2)no1 [SULFAMETHOXAZOLE] | 256 (≈ 1010 µM) | 32 (≈ 126 µM) | – | – |
| Nc1ccc(S(=O)(=O)Nc2nccs2)cc1 [SULFATHIAZOLE] | 16 (≈ 62.7 µM) | 4 (≈ 15.7 µM) | – | – |
| O=C1CCC(N2C(=O)c3ccccc3C2=O)C(=O)N1 (stereo not drawn) [THALIDOMIDE] | 256 (≈ 991 µM) | 128 (≈ 496 µM) | – | – |
